Measured values as given in ChEMBL document CHEMBL4152368, “Novel 4-(2-pyrimidinylamino)benzamide derivatives as potent hedgehog signaling pathway inhibitors” (Bioorg Med Chem, 2018).

What was measured:
[1] = Inhibition of Hedgehog signaling pathway in mouse NIH/3T3 cells assessed as reduction in Sonic hedgehog-induced Gli luciferase activity after 48 hrs by Dual-luciferase reporter gene assay; type: cell-based; settings: NIH3T3, 48 h
In short: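 NIH3T3 cells stably carrying a Gli-luciferase reporter were grown in DMEM/10% FBS with 1 μg/mL puromycin. They were seeded at 2×10⁴ cells/well and cultured overnight at 37 °C, 5% CO₂. Compounds were added as 8-point serial dilutions (0.05–300 nM) in 0.5% FBS with 0.7 μg/mL Sonic Hh agonist, n = 4 wells, for 48 h. Controls were 0.1% DMSO with or without Shh. Read-out was the Firefly/Renilla luciferase ratio.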

[2] = Cmax in Sprague-Dawley rat at 1 mg/kg, iv by LC/MS/MS analysis; type: ADME, organism-based; set-up: dose 1 mg/kg, route intravenous; settings: in vivo
In short: (§1)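 Male SD rats (3; 180–240 g) received a single 1 mg/kg iv dose at a dosing volume of 5 mL/kg. Blood was sampled at 2, 5, 15 and 30 min and at 1, 2, 4, 6, 8, 10 and 24 h, then centrifuged for 5 min at 4 °C. Plasma underwent protein precipitation and LC/MS/MS in SRM mode with an internal standard. Parameters were derived by noncompartmental analysis.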

[3] = AUC in Sprague-Dawley rat at 1 mg/kg, iv by LC/MS/MS analysis; type: ADME, organism-based; settings: in vivo; in short: as §1
[4] = Apparent volume of distribution in Sprague-Dawley rat at 1 mg/kg, iv by LC/MS/MS analysis; type: ADME, organism-based; settings: in vivo, read-out: Vz; in short: as §1
[5] = Half life in Sprague-Dawley rat at 1 mg/kg, iv by LC/MS/MS analysis; type: ADME, organism-based; settings: in vivo; in short: as §1
[6] = Clearance in Sprague-Dawley rat at 1 mg/kg, iv by LC/MS/MS analysis; type: ADME, organism-based; settings: in vivo; in short: as §1

Row | IC50 [1] | Cmax [2] | AUC [3] | Vd [4] | half-life [5] | clearance [6] | Structure (SMILES)
1 | 1.94 nM | – | – | – | – | – | Cc1ccc(CN2CCCCC2)cc1NC(=O)c1ccc(Nc2ncc(C)c(-c3ccccc3)n2)cc1
2 | 2.14 nM | – | – | – | – | – | Cc1ccc(OCCCN2CCOCC2)cc1NC(=O)c1ccc(Nc2ncc(C)c(-c3ccc(OC(F)(F)F)cc3)n2)cc1
3 | 1.89 nM | 1540 ng/mL | 1370 ng·h/mL | 0.888 L/kg | 50.4 min | 12.3 mL/min/kg | Cc1ccc(CN2CCOCC2)cc1NC(=O)c1ccc(Nc2ncc(C)c(-c3ccccn3)n2)cc1
4 | 2.45 nM | – | – | – | – | – | Cc1ccc(OCCN2CCOCC2)cc1NC(=O)c1ccc(Nc2ncc(C)c(-c3ccc(OC(F)(F)F)cc3)n2)cc1
5 | 2.21 nM | – | – | – | – | – | CCc1cnc(Nc2ccc(C(=O)Nc3cc(CN4CCN(C)CC4)ccc3C)cc2)nc1-c1ccc(OC(F)(F)F)cc1
6 | 4.28 nM | 863 ng/mL | 787 ng·h/mL | 2.75 L/kg | 86.4 min | 21.5 mL/min/kg | Cc1ccc(OCCN2CCOCC2)cc1NC(=O)c1ccc(Nc2ncc(C)c(-c3ccccc3)n2)cc1
7 | 1.54 nM | – | – | – | – | – | Cc1ccc(CN2CCN(C)CC2)cc1NC(=O)c1ccc(Nc2ncc(C3CC3)c(-c3ccc(OC(F)(F)F)cc3)n2)cc1
8 | 0.62 nM | – | – | – | – | – | CCN(CC)CCCNC(=O)c1ccc(C)c(NC(=O)c2ccc(Nc3ncc(C)c(-c4ccc(OC(F)(F)F)cc4)n3)cc2)c1
9 | 21.1 nM | – | – | – | – | – | Cc1ccc(CN2CCCC2)cc1NC(=O)c1ccc(Nc2ncc(C)c(-n3ccnc3)n2)cc1
10 | 1.07 nM | – | – | – | – | – | Cc1ccc(OCCN(C)C)cc1NC(=O)c1ccc(Nc2ncc(C)c(-c3ccc(OC(F)(F)F)cc3)n2)cc1
11 | 7.37 nM | – | – | – | – | – | Cc1ccc(CN2CCN(C)CC2)cc1NC(=O)c1ccc(Nc2ncc(C)c(-c3ccccn3)n2)cc1
12 | 29 nM | 2520 ng/mL | 521 ng·h/mL | 0.7 L/kg | 15 min | 33.6 mL/min/kg | Cc1ccc(CN2CCOCC2)cc1NC(=O)c1ccc(Nc2nccc(-c3cccnc3)n2)cc1
